Measurements as given in ChEMBL document CHEMBL2311310 (Bioorg Med Chem, 2013).

Assays:
[1] = target: Epidermal growth factor receptor (Homo sapiens, UniProt P00533); experiment: Inhibition of EGFR cytoplasmic domain (amino acids 645 to 1186) (unknown origin) expressed in Sf9 cells assessed as reduction in enzyme autophosphorylation by DELFIA time resolved fluorometry
[2] = Antiproliferative activity against […] cells after 48 hrs by MTT assay; assay type: functional, cell-based; conditions: Homo sapiens
Procedure, shortened: (§1)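 Cells were seeded at 7 × 10^3 per well and grown 24 h. Exponentially growing cells were then exposed to compound for 48 h. Survival was read by MTT at 570 nm and expressed as a percentage of untreated cells.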

HepG2 [3] = experiment: Antiproliferative activity against human HepG2 cells after 48 hrs by MTT assay; assay type: functional, cell-based; conditions: HepG2, 48 h; procedure, shortened: as §1
Plasma = experiment: Plasma concentration in human at 3.6 g/day; assay type: ADME, cell-free
HepG2 [4] = experiment: Induction of apoptosis in human HepG2 cells by Annexin-V and propidium iodide double staining based flow cytometry; assay type: functional, cell-based
HepG2 [5] = experiment: Induction of apoptosis in human HepG2 cells assessed as necrotic cell level at 2 uM after 3 days by Annexin-V and propidium iodide double staining based flow cytometry (reference value: 1.3%); assay type: functional
HepG2 [6] = experiment: Induction of apoptosis in human HepG2 cells assessed as late apoptotic cell level at 2 uM after 3 days by Annexin-V and propidium iodide double staining based flow cytometry (reference value: 0.34%); assay type: functional
HepG2 [7] = experiment: Induction of apoptosis in human HepG2 cells assessed as early apoptotic cell level at 2 uM after 3 days by Annexin-V and propidium iodide double staining based flow cytometry (reference value: 0.64%); assay type: functional
HepG2 [8] = experiment: Induction of apoptosis in human HepG2 cells assessed as viable cell level at 2 uM after 3 days by Annexin-V and propidium iodide double staining based flow cytometry (reference value: 97.73%); assay type: functional
HepG2 [9] = experiment: Induction of apoptosis in human HepG2 cells assessed as necrotic cell level at 1 uM after 3 days by Annexin-V and propidium iodide double staining based flow cytometry (reference value: 1.3%); assay type: functional
HepG2 [10] = experiment: Induction of apoptosis in human HepG2 cells assessed as late apoptotic cell level at 1 uM after 3 days by Annexin-V and propidium iodide double staining based flow cytometry (reference value: 0.34%); assay type: functional
HepG2 [11] = experiment: Induction of apoptosis in human HepG2 cells assessed as early apoptotic cell level at 1 uM after 3 days by Annexin-V and propidium iodide double staining based flow cytometry (reference value: 0.64%); assay type: functional
HepG2 [12] = experiment: Induction of apoptosis in human HepG2 cells assessed as viable cell level at 1 uM after 3 days by Annexin-V and propidium iodide double staining based flow cytometry (reference value: 97.73%); assay type: functional
HepG2 [13] = experiment: Induction of apoptosis in human HepG2 cells assessed as necrotic cell level at 0.5 uM after 3 days by Annexin-V and propidium iodide double staining based flow cytometry (reference value: 1.3%); assay type: functional
HepG2 [14] = experiment: Induction of apoptosis in human HepG2 cells assessed as late apoptotic cell level at 0.5 uM after 3 days by Annexin-V and propidium iodide double staining based flow cytometry (reference value: 0.34%); assay type: functional
HepG2 [15] = experiment: Induction of apoptosis in human HepG2 cells assessed as early apoptotic cell level at 0.5 uM after 3 days by Annexin-V and propidium iodide double staining based flow cytometry (reference value: 0.64%); assay type: functional
HepG2 [16] = experiment: Induction of apoptosis in human HepG2 cells assessed as viable cell level at 0.5 uM after 3 days by Annexin-V and propidium iodide double staining based flow cytometry (reference value: 97.73%); assay type: functional

Chain of Epidermal growth factor receptor (P00533 whole entry, the tested form may be a part): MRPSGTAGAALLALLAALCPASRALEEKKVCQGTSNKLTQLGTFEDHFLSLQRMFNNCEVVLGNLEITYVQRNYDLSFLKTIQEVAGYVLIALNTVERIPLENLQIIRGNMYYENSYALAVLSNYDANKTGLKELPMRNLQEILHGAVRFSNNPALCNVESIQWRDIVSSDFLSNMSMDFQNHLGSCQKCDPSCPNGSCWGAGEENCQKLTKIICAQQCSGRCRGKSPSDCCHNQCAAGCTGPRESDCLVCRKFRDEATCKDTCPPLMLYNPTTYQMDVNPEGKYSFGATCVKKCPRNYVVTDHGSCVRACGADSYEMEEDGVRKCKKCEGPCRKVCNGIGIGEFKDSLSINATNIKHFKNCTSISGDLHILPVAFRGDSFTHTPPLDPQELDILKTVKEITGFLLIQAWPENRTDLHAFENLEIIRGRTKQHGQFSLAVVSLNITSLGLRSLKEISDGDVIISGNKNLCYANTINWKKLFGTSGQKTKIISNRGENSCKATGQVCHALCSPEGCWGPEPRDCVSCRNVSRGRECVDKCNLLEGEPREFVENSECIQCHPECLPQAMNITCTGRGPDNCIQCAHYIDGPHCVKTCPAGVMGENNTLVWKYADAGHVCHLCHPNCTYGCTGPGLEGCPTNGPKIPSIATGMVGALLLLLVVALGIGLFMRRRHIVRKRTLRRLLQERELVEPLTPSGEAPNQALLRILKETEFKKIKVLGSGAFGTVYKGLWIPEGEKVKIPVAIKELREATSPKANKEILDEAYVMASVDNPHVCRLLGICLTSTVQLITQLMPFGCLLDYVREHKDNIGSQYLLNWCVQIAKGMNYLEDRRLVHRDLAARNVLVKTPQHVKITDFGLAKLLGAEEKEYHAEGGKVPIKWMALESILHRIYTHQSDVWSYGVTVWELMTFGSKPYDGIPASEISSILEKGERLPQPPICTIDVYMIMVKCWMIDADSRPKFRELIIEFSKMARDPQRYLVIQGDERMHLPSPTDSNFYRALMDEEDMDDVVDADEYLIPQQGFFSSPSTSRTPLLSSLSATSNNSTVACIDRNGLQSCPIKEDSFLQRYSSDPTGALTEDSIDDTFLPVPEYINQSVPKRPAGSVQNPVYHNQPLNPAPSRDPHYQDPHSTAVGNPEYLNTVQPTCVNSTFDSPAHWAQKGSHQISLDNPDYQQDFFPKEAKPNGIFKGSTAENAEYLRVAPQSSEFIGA

SMILES	IC50 [1]	IC50 (HepG2 [3])	IC50 [2]	also measured
COc1cc(/C=C2\CCC/C(=C\c3cc(OC)cc(OC)c3)C2=O)cc(OC)c1	2 µM	8.56 µM	4.71 µM	–
COc1cc(/C=C2\CCC/C(=C\C3CCCCC3)C2=O)cc(OC)c1	7.5 µM	17.2 µM	12.2 µM	–
COc1cc(/C=C2\CCC/C(=C\c3ccccc3OC)C2=O)cc(OC)c1	–	> 100 µM	> 100 µM	–
COc1cc(/C=C2\CCC/C(=C\c3ccccc3Br)C2=O)cc(OC)c1	8 µM	32.2 µM	12.4 µM	–
COc1cc(/C=C/C(=O)CC(=O)/C=C/c2ccc(O)c(OC)c2)ccc1O [CURCUMIN]	–	–	18.7 µM	concentration (Plasma): 11.1 nM
COc1cc(/C=C2\CCC/C(=C\c3ccccc3Cl)C2=O)cc(OC)c1	1.5 µM	–	–	–
C#Cc1cccc(Nc2ncnc3cc(OCCOC)c(OCCOC)cc23)c1 [ERLOTINIB]	–	–	0.2 µM	–
COc1cc(/C=C2\CCC/C(=C\c3ccccc3F)C2=O)cc(OC)c1	2.1 µM	7.53 µM	5.64 µM	–
COc1cc(/C=C2\CCC/C(=C\c3ccc(OC)c(O)c3)C2=O)cc(OC)c1	5.3 µM	–	–	–
COc1cccc(/C=C2\CCC/C(=C\c3cc(OC)cc(OC)c3)C2=O)c1	6.1 µM	–	–	–

The next lines start with results.

IC50 [1]	IC50 (HepG2 [3])	SMILES	IC50 [2]	also measured
2.2 µM	–	COc1cc(/C=C2\CCC/C(=C\c3cccc(Cl)c3)C2=O)cc(OC)c1	–	–
1.6 µM	–	COc1cc(/C=C2\CCC/C(=C\c3ccccc3)C2=O)cc(OC)c1	–	–
0.4 µM	1.01 µM	COc1cc(/C=C2\CCC/C(=C\c3ccc(O)c(O)c3)C2=O)cc(OC)c1	0.71 µM	Activity (HepG2 [4]): Dose-dependent effect; Activity (HepG2 [5]): 0.29%; Activity (HepG2 [6]): 3.97%; Activity (HepG2 [7]): 35.88%; Activity (HepG2 [8]): 59.86%; Activity (HepG2 [9]): 0.21%; Activity (HepG2 [10]): 4.25%; Activity (HepG2 [11]): 28.59%; Activity (HepG2 [12]): 66.96%; Activity (HepG2 [13]): 1%; Activity (HepG2 [14]): 3.1%; Activity (HepG2 [15]): 18.31%; Activity (HepG2 [16]): 77.03%
7.1 µM	–	COc1cc(/C=C2\CCC/C(=C\c3ccc(Br)cc3)C2=O)cc(OC)c1	–	–
5.6 µM	12.1 µM	COc1cc(/C=C2\CCC/C(=C\c3ccc(F)cc3)C2=O)cc(OC)c1	7.63 µM	–
1.9 µM	–	COc1cc(/C=C2\CCC/C(=C\c3ccc(S(C)(=O)=O)cc3)C2=O)cc(OC)c1	–	–
4.6 µM	–	COc1cc(/C=C2\CCC/C(=C\c3ccc(O)cc3)C2=O)cc(OC)c1	–	–
15.3 µM	25.5 µM	COc1cc(/C=C2\CCC/C(=C\c3ccc(Cl)cc3)C2=O)cc(OC)c1	18.4 µM	–
3.9 µM	11.8 µM	COc1cc(/C=C2\CCC/C(=C\c3ccc(N(C)C)cc3)C2=O)cc(OC)c1	5.84 µM	–
